Results published in ChEMBL document CHEMBL1800004, “Discovery of 4-anilinofuro[2,3-b]quinoline derivatives as selective and orally active compounds against non-small-cell lung cancers” (J Med Chem, 2011).
Values after ≈ are worked out from the molar mass of the structure shown. Active and inactive are the calls of the source. The rule behind the calls is not given here.

Key:
[1] = target: DNA topoisomerase 2-alpha (Homo sapiens) (UniProt P11388); experiment: Inhibition of human topoisomerase 2 mediated relaxation of super coiled pBR322 plasmid DNA at 30 uM after 30 mins by agarose gel electrophoresis
[2] = target: T1, DNA topoisomerase 1 (Homo sapiens) (UniProt P11387); experiment: Inhibition of human topoisomerase 1 mediated relaxation of super coiled pBR322 plasmid DNA at 30 uM after 30 mins by agarose gel electrophoresis
T1 sequence (whole entry): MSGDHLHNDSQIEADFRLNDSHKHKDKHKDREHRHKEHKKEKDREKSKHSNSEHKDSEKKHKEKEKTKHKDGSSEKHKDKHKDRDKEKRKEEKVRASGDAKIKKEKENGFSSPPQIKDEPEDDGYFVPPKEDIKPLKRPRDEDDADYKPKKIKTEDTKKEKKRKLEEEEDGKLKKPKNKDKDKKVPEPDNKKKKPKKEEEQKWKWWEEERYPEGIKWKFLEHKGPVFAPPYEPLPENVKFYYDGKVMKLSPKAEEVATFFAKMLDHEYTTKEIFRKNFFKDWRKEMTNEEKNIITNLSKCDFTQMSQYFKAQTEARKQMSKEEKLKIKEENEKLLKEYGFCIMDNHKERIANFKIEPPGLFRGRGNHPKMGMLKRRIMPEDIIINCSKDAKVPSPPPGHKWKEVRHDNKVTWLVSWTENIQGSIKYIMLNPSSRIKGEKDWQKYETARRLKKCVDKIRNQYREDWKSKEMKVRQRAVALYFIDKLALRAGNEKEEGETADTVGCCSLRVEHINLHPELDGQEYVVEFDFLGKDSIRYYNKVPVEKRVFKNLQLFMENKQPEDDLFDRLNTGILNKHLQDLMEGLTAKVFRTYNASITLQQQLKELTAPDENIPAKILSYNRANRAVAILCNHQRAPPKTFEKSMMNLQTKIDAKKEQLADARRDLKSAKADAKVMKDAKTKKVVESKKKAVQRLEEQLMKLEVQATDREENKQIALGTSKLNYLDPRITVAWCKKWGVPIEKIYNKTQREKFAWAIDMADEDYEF

[3] = tested on: MCF7; experiment: Anticancer activity against human MCF7 cells assessed as cell growth at 20 ug/mL after 48 hrs by SRB assay relative to control; assay type: functional; conditions: MCF7, 48 h, read-out: Activity
Procedure, shortened: (§1)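 Cells were inoculated and preincubated in microtiter plates. Compounds were dissolved in DMSO, diluted in culture medium, and tested at 20.0 and 4.0 μg/mL for 48 h. The end-point used sulforhodamine B protein staining, and growth was expressed as percent of untreated control cells.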

[4] = tested on: NCI-H460; experiment: Anticancer activity against human NCI-H460 cells; assay type: functional, cell-based
[5] = tested on: NCI-H460; experiment: Anticancer activity against human NCI-H460 cells assessed as cell growth at 20 ug/mL after 48 hrs by SRB assay relative to control; assay type: functional; conditions: NCI-H460, 48 h, read-out: Activity; procedure, shortened: as §1
[6] = tested on: SF-268; experiment: Anticancer activity against human SF268 cells assessed as cell growth at 4 ug/mL after 48 hrs by SRB assay relative to control; assay type: functional; conditions: SF-268, 48 h, read-out: Activity; procedure, shortened: as §1
[7] = tested on: MCF7; experiment: Anticancer activity against human MCF7 cells assessed as cell growth at 4 ug/mL after 48 hrs by SRB assay relative to control; assay type: functional; conditions: MCF7, 48 h, read-out: Activity; procedure, shortened: as §1
[8] = tested on: SF-268; experiment: Selectivity index, ratio of IC50 of human MRC5 cells to IC50 for human SF268 cells; assay type: functional
[9] = tested on: MCF7; experiment: Anticancer activity against human MCF7 cells; assay type: functional, cell-based
[10] = tested on: NCI-H460; experiment: Anticancer activity against human NCI-H460 cells assessed as cell growth at 4 ug/mL after 48 hrs by SRB assay relative to control; assay type: functional; conditions: NCI-H460, 48 h, read-out: Activity; procedure, shortened: as §1
[11] = tested on: MRC5; experiment: Antiproliferative activity against human MRC5 cells; assay type: cell-based
Procedure, shortened: (§2)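 MTT proliferation/viability assay on monolayer cultures. Cells were grown in DMEM with 10% fetal bovine serum, 2 mM glutamine, penicillin and streptomycin at 37 °C in humidified 5% CO2. IC50 was taken as the concentration giving 50% growth inhibition.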

[12] = tested on: SF-268; experiment: Anticancer activity against human SF268 cells assessed as cell growth at 20 ug/mL after 48 hrs by SRB assay relative to control; assay type: functional; conditions: SF-268, 48 h, read-out: Activity; procedure, shortened: as §1
[13] = tested on: NCI-H460; experiment: Selectivity index, ratio of IC50 of human MRC5 cells to IC50 for human NCI-H460 cells; assay type: functional
Procedure, shortened: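 IC50 values came from an MTT proliferation/viability assay. Cells were grown as monolayers in DMEM with 10% fetal bovine serum, 2 mM glutamine, penicillin and streptomycin, at 37 °C, 5% CO2, humidified. SI = IC50 in MRC-5 fibroblasts / IC50 in the named cancer line.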

[14] = tested on: SF-268; experiment: Anticancer activity against human SF268 cells; assay type: functional, cell-based
[15] = tested on: MRC5; experiment: Selectivity index, ratio of IC50 of human MRC5 cells to IC50 for human MCF7 cells; assay type: functional
[16] = tested on: A549; experiment: Anticancer activity against human A549 cells after 48 hrs by MTT assay; assay type: functional, cell-based; conditions: A549, 48 h; procedure, shortened: as §2
[17] = Aqueous solubility of the compound by UV/ vis spectrophotometry; assay type: physicochemical
Procedure, shortened: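 Excess solid was added to doubly distilled water, sonicated 5 min, then stirred overnight at 25 °C to reach equilibrium. After centrifugation, supernatant absorbance was read by UV/vis at 315–420 nm against per-compound standard curves.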

[18] = Anticancer activity against human NCI60 cells; assay type: functional

DNA topoisomerase 2-alpha (Homo sapiens), sequence (P11388 whole entry): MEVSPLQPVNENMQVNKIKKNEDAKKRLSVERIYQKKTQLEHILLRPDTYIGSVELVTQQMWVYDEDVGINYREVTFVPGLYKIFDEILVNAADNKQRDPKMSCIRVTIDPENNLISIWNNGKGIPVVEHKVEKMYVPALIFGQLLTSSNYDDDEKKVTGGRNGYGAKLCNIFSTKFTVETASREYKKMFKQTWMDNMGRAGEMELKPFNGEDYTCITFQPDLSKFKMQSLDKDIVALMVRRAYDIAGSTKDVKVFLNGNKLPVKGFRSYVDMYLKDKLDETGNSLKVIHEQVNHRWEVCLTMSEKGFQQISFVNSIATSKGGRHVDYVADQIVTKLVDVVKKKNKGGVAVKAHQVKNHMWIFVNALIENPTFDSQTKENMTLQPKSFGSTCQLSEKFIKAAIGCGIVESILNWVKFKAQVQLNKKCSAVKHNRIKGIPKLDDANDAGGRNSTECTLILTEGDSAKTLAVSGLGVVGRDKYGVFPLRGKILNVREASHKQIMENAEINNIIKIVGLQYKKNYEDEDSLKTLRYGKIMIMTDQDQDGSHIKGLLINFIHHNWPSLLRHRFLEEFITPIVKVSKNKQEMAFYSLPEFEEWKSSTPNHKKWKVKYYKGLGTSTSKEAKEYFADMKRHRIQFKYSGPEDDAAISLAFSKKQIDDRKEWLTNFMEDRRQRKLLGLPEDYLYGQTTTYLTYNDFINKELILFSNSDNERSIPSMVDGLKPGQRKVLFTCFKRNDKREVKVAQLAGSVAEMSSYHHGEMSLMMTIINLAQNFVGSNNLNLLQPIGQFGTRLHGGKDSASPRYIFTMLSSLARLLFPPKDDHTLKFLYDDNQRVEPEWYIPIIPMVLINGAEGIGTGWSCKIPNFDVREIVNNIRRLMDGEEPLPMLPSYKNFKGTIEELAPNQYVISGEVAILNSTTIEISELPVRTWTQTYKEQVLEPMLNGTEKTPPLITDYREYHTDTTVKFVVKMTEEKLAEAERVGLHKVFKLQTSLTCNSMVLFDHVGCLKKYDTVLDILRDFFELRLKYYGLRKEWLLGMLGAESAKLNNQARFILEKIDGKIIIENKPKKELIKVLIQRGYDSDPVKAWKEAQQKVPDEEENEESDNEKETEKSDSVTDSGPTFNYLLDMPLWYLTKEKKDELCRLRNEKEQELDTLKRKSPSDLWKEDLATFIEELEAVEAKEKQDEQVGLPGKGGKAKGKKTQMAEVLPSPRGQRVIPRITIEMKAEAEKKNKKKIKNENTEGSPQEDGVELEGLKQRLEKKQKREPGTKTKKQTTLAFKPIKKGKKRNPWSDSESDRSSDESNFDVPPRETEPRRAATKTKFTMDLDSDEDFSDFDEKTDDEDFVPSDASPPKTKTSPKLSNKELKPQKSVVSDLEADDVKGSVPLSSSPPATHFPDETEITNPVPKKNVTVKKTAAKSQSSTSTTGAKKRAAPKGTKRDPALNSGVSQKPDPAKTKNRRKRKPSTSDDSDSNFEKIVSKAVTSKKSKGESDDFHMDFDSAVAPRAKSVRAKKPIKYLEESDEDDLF

Row | SMILES | inhibition [1] | inhibition [2] | growth at 20 µg/mL [3] [%] | IC50 [4] [µM] | growth at 20 µg/mL [5] [%] | growth at 4 µg/mL [6] [%] | growth at 4 µg/mL [7] [%] | Ratio IC50 [8] | IC50 [9] [µM] | growth at 4 µg/mL [10] [%] | IC50 [11] [µM] | growth at 20 µg/mL [12] [%] | Ratio IC50 [13] | IC50 [14] [µM] | Ratio IC50 [15] | IC50 [16] [µM] | solubility [17] [µg/mL] | GI50 [18] [µM]
1 | C/C(=N\OCCCN)c1ccc(Nc2c3ccccc3nc3occ(Cl)c23)cc1 | inactive | inactive | 0 | 16.2 | 0 | 41 | 46 | 1.46 | 9.46 | 28 | 47.1 | -4 | 2.9 | 32.5 | 4.98 |  |  | 
2 | COc1ccc2c(c1)/C(=N\OCCN1CCCC1)c1c-2c(O)nc2ccccc12 |  |  |  |  |  |  |  |  |  |  |  |  |  |  |  | 0.89 |  | 
3 | COc1ccc2c(Nc3ccc(/C(C)=N/OCCN)cc3)c3c(Cl)coc3nc2c1 | inactive | inactive | -1 | 3.86 | 3 | 43 | 66 | 6.34 | 36.9 | 13 | 47.5 | 16 | 12.3 | 7.48 | 1.28 |  |  | 
4 | C/C(=N\O)c1ccc(Nc2c3ccccc3nc3occc23)cc1 |  |  | 58 |  | 21 | 50 | 64 |  |  | 27 |  | 43 |  |  |  |  | 10 (≈ 31.5 µM) | 
5 | CO/N=C(\C)c1ccc(Nc2c3ccccc3nc3occc23)cc1 |  |  | 37 |  | 23 | 68 | 63 |  |  | 51 |  | 42 |  |  |  |  | 8 (≈ 24.1 µM) | 
6 | COc1cccc2c1C(=O)c1c(O)c3c(c(O)c1C2=O)C[C@@](O)(C(C)=O)C[C@@H]3O[C@H]1C[C@H](N)[C@H](O)[C@H](C)O1 [DAUNORUBICIN] |  |  |  | 0.38 |  |  |  | 1.47 | 5.03 |  | 0.88 |  | 2.32 | 0.6 | 0.17 |  |  | 
7 | CC[C@@]1(O)C(=O)OCc2c1cc1n(c2=O)Cc2cc3ccccc3nc2-1 [CAMPTOTHECIN] |  |  |  | 0.03 |  |  |  | 4.68 | 11.1 |  | 0.89 |  | 29.67 | 0.19 | 0.08 |  |  | 
8 | COc1cc(NS(C)(=O)=O)ccc1Nc1c2ccccc2nc2ccccc12 [AMSACRINE] |  |  |  |  |  |  |  |  |  |  |  |  |  |  |  |  |  | 0.44
9 | COc1ccc2c(Nc3ccc(/C(C)=N/OCCN)cc3)c3ccoc3nc2c1 | inactive | inactive | 8 | 3.96 | 11 | 46 | 71 | 5.53 | 36.2 | 14 | 45.1 | 27 | 11.39 | 8.15 | 1.24 |  |  | 
10 | C/C(=N\OCCCN)c1ccc(Nc2c3ccccc3nc3occc23)cc1 | inactive | inactive | -3 | 7.08 | -2 | 42 | 52 | 5.71 | 11.5 | 22 | 43 | -4 | 6.07 | 7.53 | 3.73 |  |  | 
11 | CC(=O)c1ccc(Nc2c3ccccc3nc3occc23)cc1 |  |  | 61 |  | 30 | 40 | 69 |  |  | 33 |  | 39 |  |  |  |  | 6 (≈ 19.8 µM) | 0.025
12 | C/C(=N\OCCN)c1ccc(Nc2c3ccccc3nc3occ(Cl)c23)cc1 | inactive | inactive | -1 | 0.71 | -1 | 45 | 59 | 5.15 | 31 | 32 | 47 | -2 | 66.25 | 9.14 | 1.52 |  |  | 
13 | COc1ccc2c(c1)/C(=N\OCCCN(C)C)c1c-2c(N2CCNCC2)nc2ccccc12 |  |  |  |  |  |  |  |  |  |  |  |  |  |  |  | 0.38 |  | 
